# Where “and” joins values, the source holds several entries; their conditions need not be identical. Equal values may be shown once.
# Experiments:
# [1] = system: Rattus norvegicus; test: In vivo increase of plasma insulin in normal rats at a hypoglycemic dose of 0.60 mmol/kg; format: functional, organism-based
# [2] = system: Rattus norvegicus; test: Percent change in blood glucose in normal rats at a hypoglycemic dose of 0.60 mmol/kg against control; format: functional
# Procedure, shortened: (§1)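 Female rats (175–195 g) were fasted 6–9 h and given compound orally as a suspension in 0.5% (w/v) methylcellulose (5 mL/kg). Blood glucose was measured enzymatically 45 min after dosing. Values are mean ± SEM, expressed as percent change against the control group.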
# [3] = organism: Oryctolagus cuniculus; test: In vitro insulin release was stimulated by the compound at a concentration of 0.01 mmol/L in rabbit pancreas; format: functional
# Procedure, shortened: (§2)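 Eight rabbit pancreas pieces, pooled from four rabbits per experiment, were incubated in bicarbonate-buffered medium containing 0.6 g/L glucose. Insulin per flask with compound was divided by basal release, taken as the mean of two preceding 20-min periods without compound. Results are mean ± SEM over n experiments.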
# [4] = organism: Oryctolagus cuniculus; test: In vitro insulin release was stimulated by the compound at a concentration of 0.03 mmol/L in rabbit pancreas; format: functional; procedure, shortened: as §2
# [5] = system: Rattus norvegicus; test: Percent change in plasma insulin in normal rats at a hypoglycemic dose of 0.60 mmol/kg against control; format: functional
# [6] = organism: Oryctolagus cuniculus; test: In vitro insulin release was stimulated by the compound at a concentration of 0.9 mmol/L in rabbit pancreas; format: functional; procedure, shortened: as §2
# [7] = organism: Oryctolagus cuniculus; test: In vitro insulin release was stimulated by the compound at a concentration of 0.1 mmol/L in rabbit pancreas; format: functional; procedure, shortened: as §2
# [8] = organism: Oryctolagus cuniculus; test: In vitro insulin release was stimulated by the compound at a concentration of 0.003 mmol/L in rabbit pancreas; format: functional; procedure, shortened: as §2
# [9] = system: Rattus norvegicus; test: […] in normal rats at a hypoglycemic dose of 0.60 mmol/kg; format: functional
# [10] = organism: Rattus norvegicus; test: In vitro inhibition of glucose oxidation by the compound in isolated rat fat cells; format: functional, cell-based
# Procedure, shortened: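 Epididymal fat cells from five young rats (140–160 g) were isolated by collagenase digestion. They were incubated with D-[1-14C]glucose (40 nCi/flask, 0.1 g glucose/L) across a range of compound concentrations. IC50 was read graphically from % inhibition vs log concentration, reported as mean ± SEM over n experiments.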
# [11] = system: Rattus norvegicus; test: Percent change in blood glucose in normal rats at a hypoglycemic dose of 2.0 mmol/kg. against control; format: functional; procedure, shortened: as §1
# [12] = system: Rattus norvegicus; test: […] in normal rats at a hypoglycemic dose of 2.0 mmol/kg; format: functional
# [13] = system: Rattus norvegicus; test: In vivo increase of plasma insulin in normal rats at a hypoglycemic dose of 2.0 mmol/kg; format: functional, organism-based
# [14] = system: Rattus norvegicus; test: In vivo increase of plasma insulin in normal rats at a hypoglycemic dose of […].; format: functional, organism-based
# [15] = organism: Oryctolagus cuniculus; test: In vitro insulin release was stimulated by the compound at a concentration of 0.1 mmol/L; format: functional; procedure, shortened: as §2
# [16] = system: Rattus norvegicus; test: […] in normal rats at a hypoglycemic dose of 0.008 mmol/kg.; format: functional
# [17] = system: Rattus norvegicus; test: In vivo increase of plasma insulin in normal rats at a hypoglycemic dose of 0.008 mmol/kg.; format: functional, organism-based
# [18] = system: Rattus norvegicus; test: Percent change in blood glucose in normal rats at a hypoglycemic dose of 0.008 mmol/kg against control; format: functional; procedure, shortened: as §1
# [19] = system: Rattus norvegicus; test: Percent change in blood glucose in normal rats at a hypoglycemic dose of 0.008 mmol/kg. against control; format: functional; conditions: in the assay text read “plasma insulin” for “blood glucose”
# [20] = system: Rattus norvegicus; test: Percent change in blood glucose in normal rats at a hypoglycemic dose of 0.024 mmol/kg against control; format: functional; procedure, shortened: as §1
# [21] = organism: Oryctolagus cuniculus; test: In vitro insulin release was stimulated by the compound at a concentration of 0.3 mmol/L in rabbit pancreas; format: functional; procedure, shortened: as §2
# [22] = system: Rattus norvegicus; test: Percent change in blood glucose in normal rats at a hypoglycemic dose of 0.072 mmol/kg against control; format: functional; procedure, shortened: as §1
# [23] = system: Rattus norvegicus; test: […] in normal rats at a hypoglycemic dose of 0.024 mmol/kg.; format: functional
# [24] = system: Rattus norvegicus; test: […] in normal rats at a hypoglycemic dose of 0.072 mmol/kg.; format: functional
# [25] = system: Rattus norvegicus; test: In vivo increase of plasma insulin in normal rats at a hypoglycemic dose of […]; format: functional, organism-based
# [26] = system: Rattus norvegicus; test: Blood glucose determined in normal rats at a hypoglycemic dose of 0.17 mmol/kg.
# [27] = system: Rattus norvegicus; test: In vivo increase of plasma insulin in normal rats at a hypoglycemic dose of 0.17 mmol/kg.; format: functional, organism-based
# [28] = system: Rattus norvegicus; test: […] in normal rats at a hypoglycemic dose of 0.18 mmol/kg.; format: functional
# [29] = system: Rattus norvegicus; test: In vivo increase of plasma insulin in normal rats at a hypoglycemic dose of 0.18 mmol/kg; format: functional, organism-based
# [30] = system: Rattus norvegicus; test: In vivo increase of plasma insulin in normal rats at a hypoglycemic dose of 0.0084 […]; format: functional, organism-based
# [31] = system: Rattus norvegicus; test: Percent change in plasma insulin in normal rats at a hypoglycemic dose of 0.0084 mmol/kg against control
# [32] = organism: Rattus norvegicus; test: Percent change in blood glucose against control; format: functional; procedure, shortened: as §1
# [33] = organism: Rattus norvegicus; test: Percent change in plasma insulin against control; format: functional
# [34] = system: Rattus norvegicus; test: […] in normal rats at a hypoglycemic dose of 0.0084 mmol/kg; format: functional
# [35] = system: Rattus norvegicus; test: […] in normal rats at a hypoglycemic dose of 0.028 mmol/kg.; format: functional
# [36] = system: Rattus norvegicus; test: In vivo increase of plasma insulin in normal rats at a hypoglycemic dose of 0.028 […]; format: functional, organism-based
structure (smiles),measurement,setting,value
N=C1N(C2CCCCC2)CCN1S(=O)(=O)c1ccc(N)cc1,Plasma insulin,[1],136 pM l-1
same,Change,[2],-21%
same,Insulin release,[3],1.22
same,Insulin release,[4],1.74
same,Change,[5],42%
same,Insulin release,[6],3.21
same,Insulin release,[7],3.21
same,Insulin release,[8],1.01
same,Blood glucose,[9],4.66 mM
same,IC50,[10],180 µM
N=C(N)NC(=N)NCCc1ccccc1 [PHENFORMIN],Change,[11],-10% and -6%
same,Blood glucose,[12],5.52 mM
same,Plasma insulin,[13],86.1 pM l-1
same,IC50,[10],180 µM
CCCC(=O)NCCc1ccc(S(=O)(=O)N2CCN(C3CCCCC3)C2=N)cc1,Plasma insulin,[14],310 pM l-1
same,Insulin release,[15],2.51
same,Blood glucose,[16],4.86 mM
same,Insulin release,[3],1.84
same,Insulin release,[4],2.18
same,Plasma insulin,[17],108 pM l-1
same,Change,[18],-17%
same,Change,[19],12%
same,Change,[20],-38%
same,Insulin release,[21],3.06
same,Change,[22],-38%
same,Blood glucose,[23],3.62 mM
same,Blood glucose,[24],3.63 mM
same,Plasma insulin,[25],396 pM l-1
same,Insulin release,[8],1.02
same,IC50,[10],71 µM
CCCCNC(=O)NS(=O)(=O)c1ccc(C)cc1 [TOLBUTAMIDE],Insulin release,[3],1.81
same,Insulin release,[6],4.23
same,Insulin release,[7],4.33
same,Blood glucose,[26],3.86 mmol/L
same,Insulin release,[8],0.95
same,Plasma insulin,[27],278 pM l-1
same,IC50,[10],> 500 µM
COc1cccc(C(=O)NCCc2ccc(S(=O)(=O)N3CCN(C4CCCCC4)C3=N)cc2)c1,Insulin release,[3],2.08
same,Insulin release,[4],2.24
same,Blood glucose,[28],3.08 mM
same,Plasma insulin,[29],285 pM l-1
same,Insulin release,[21],3.66
same,Insulin release,[7],3.13
same,Insulin release,[8],0.98
same,IC50,[10],20 µM
C/C=C/C(=O)NCCc1ccc(S(=O)(=O)N2CCN(C3CCCCC3)C2=N)cc1,Insulin release,[3],2.73
same,Plasma insulin,[30],163 pM l-1
same,Change,[31],71%
same,Change,[32],-31% and -42%
same,Insulin release,[21],1.82
same,Change,[33],397%
same,Blood glucose,[34],4.04 mM
same,Insulin release,[8],1.88
same,Blood glucose,[35],3.42 mM
same,Plasma insulin,[36],476 pM l-1
same,IC50,[10],180 µM

# Source: ChEMBL document CHEMBL1122444, “Sulfonyliminoimidazolidines. A new class of oral hypoglycemic agents. 2. Mode of action and X-ray structure of 1-[[p-[2-(crotonylamino)ethyl]phenyl]sulfonyl]-3-cyclohexyl-2-iminoimidazolidine” (J Med Chem, 1983)
